Experimental data published in ChEMBL document CHEMBL1926565, “Synthesis, antiproliferative activities and telomerase inhibition evaluation of novel asymmetrical 1,2-disubstituted amidoanthraquinone derivatives” (Eur J Med Chem, 2012).
Calls of active or inactive are those of the source. No cut-off for these calls is given here.

Key:
[1] = tested on: PC-3; experiment: Cytotoxicity against human PC3 cells after 48 hrs by SRB assay; format: functional, cell-based; details: PC-3, 48 h
Outline: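 PC-3 cells grown in RPMI1640 with 10% FBS at 37 °C, 5% CO₂. Seeded in medium with 5% FBS; after 24 h, one plate fixed with 10% TCA as T₀. Compound or 0.1% DMSO vehicle added for 48 h, then TCA fixation and 0.4% SRB in 1% acetic acid. Dye solubilized in 10 mM Trizma base, absorbance read at 515 nm. IC50 is the concentration giving 50% reduction of the protein gain in controls.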

[2] = molecular target: Telomerase reverse transcriptase (Homo sapiens) (UniProt O14746); experiment: Inhibition of telomerase activity in human H1299 cell free extract at 10 uM by modified TRAP assay
Outline: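 TRAP assay using total cell lysate from H1299 lung cancer cells as the telomerase source, with protein measured against BSA standards. Compounds tested at 10 µM. Controls were lysate without inhibitor (positive) and RNase A-treated extract without inhibitor (negative).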

[3] = Growth of human H1299 cells at 100 uM 48 hrs by MTT assay; details: NCI-H1299, 48 h
[4] = Growth of human H1299 cells at 1 uM after 48 hrs by MTT assay; details: NCI-H1299, 48 h
[5] = Growth of human H1299 cells at 10 uM after 48 hrs by MTT assay; details: NCI-H1299, 48 h
[6] = molecular target: Telomerase reverse transcriptase (Homo sapiens) (UniProt O14746); experiment: Residual activity of human TERT in H1299 cells at 1 uM after 24 hrs by SEAP reporter gene assay
[7] = molecular target: Telomerase reverse transcriptase (Homo sapiens) (UniProt O14746); experiment: Residual activity of human TERT in H1299 cells at 10 uM after 24 hrs by SEAP reporter gene assay
[8] = molecular target: Telomerase reverse transcriptase (Homo sapiens) (UniProt O14746); experiment: Residual activity of human TERT in H1299 cells at 100 uM after 24 hrs by SEAP reporter gene assay

Telomerase reverse transcriptase (Homo sapiens), sequence (O14746 whole entry): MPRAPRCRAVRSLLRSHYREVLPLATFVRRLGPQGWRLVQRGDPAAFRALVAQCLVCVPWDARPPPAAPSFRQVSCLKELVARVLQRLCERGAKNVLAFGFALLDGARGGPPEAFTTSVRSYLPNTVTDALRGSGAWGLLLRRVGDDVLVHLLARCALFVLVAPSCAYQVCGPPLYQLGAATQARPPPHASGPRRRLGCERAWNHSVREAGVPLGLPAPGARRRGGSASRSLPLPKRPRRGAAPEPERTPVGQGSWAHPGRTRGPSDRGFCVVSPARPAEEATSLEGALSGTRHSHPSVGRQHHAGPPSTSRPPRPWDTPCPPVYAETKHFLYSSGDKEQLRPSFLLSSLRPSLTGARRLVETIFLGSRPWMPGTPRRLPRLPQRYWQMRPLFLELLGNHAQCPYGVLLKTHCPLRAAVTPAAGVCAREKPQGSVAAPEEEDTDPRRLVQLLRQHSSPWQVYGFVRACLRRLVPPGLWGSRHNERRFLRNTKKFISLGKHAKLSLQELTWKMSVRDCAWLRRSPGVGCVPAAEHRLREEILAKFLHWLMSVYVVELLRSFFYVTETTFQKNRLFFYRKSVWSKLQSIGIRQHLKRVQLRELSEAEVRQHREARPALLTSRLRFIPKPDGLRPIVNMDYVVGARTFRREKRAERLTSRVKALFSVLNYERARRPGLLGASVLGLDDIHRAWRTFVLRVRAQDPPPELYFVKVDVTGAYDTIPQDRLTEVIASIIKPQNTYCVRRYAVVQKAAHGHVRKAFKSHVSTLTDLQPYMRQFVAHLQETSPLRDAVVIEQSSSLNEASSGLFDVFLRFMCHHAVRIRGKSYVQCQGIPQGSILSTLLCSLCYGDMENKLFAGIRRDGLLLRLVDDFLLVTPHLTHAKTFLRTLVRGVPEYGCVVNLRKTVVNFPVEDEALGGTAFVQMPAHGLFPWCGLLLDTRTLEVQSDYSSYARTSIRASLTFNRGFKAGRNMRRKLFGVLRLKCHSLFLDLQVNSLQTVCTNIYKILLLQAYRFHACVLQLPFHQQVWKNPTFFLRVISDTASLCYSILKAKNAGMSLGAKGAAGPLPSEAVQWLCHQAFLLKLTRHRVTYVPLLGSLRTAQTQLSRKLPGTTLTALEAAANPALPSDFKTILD

| Compound | IC50 [1] | inhibition [2] | growth, % of control at 100 µM [3] | growth, % of control at 1 µM [4] | growth, % of control at 10 µM [5] | residual activity [6] | residual activity [7] | residual activity [8] |
| --- | --- | --- | --- | --- | --- | --- | --- | --- |
| O=C(CCl)Nc1ccc2c(c1NC(=O)CCl)C(=O)c1ccccc1C2=O | 1.19 µM | inactive | 0% | 8% | 0% | 15% | 13% | 13% |
| Cc1cc(C(=O)Nc2c(NC(=O)CCl)ccc3c2C(=O)c2ccccc2C3=O)c(C)o1 | 4.31 µM | inactive | 0% | 96% | 2% | 81% | 2% | 0% |
| O=C(CCl)Nc1ccc2c(c1NC(=O)COc1ccccc1)C(=O)c1ccccc1C2=O | > 20 µM | inactive | 4% | 101% | 66% | 82% | 72% | 4% |
| Cc1ccc(C(=O)Nc2c(NC(=O)CN3CCN(c4ccccn4)CC3)ccc3c2C(=O)c2ccccc2C3=O)cc1 | > 20 µM | inactive | 6% | 105% | 100% | 97% | 64% | 9% |
| O=C(CCl)Nc1ccc2c(c1NC(=O)c1cccs1)C(=O)c1ccccc1C2=O | 2.64 µM | inactive | 0% | 0% | 2% | 5% | 3% | 2% |
| O=C(CCl)Nc1ccc2c(c1NC(=O)c1ccccc1C(F)(F)F)C(=O)c1ccccc1C2=O | 3.42 µM | inactive | 0% | 93% | 3% | 93% | 4% | 2% |
